Series [1] relates to NIH/3T3 cells. Nature of the series: Cytotoxicity by MTS assay, NIH/3T3. It counts as cell-based. As to conditions: free polymer, 4 hrs exposure, MTS at 48 hrs; four-parameter fit. The procedure, abridged:
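Polymers at a range of concentrations were made up in ddH2O and diluted 10-fold into reduced-serum MEM. NIH/3T3 cells were rinsed once with PBS and exposed for 4 hrs. At 48 hrs MTS reagent was added, followed by 3 hrs of incubation and absorbance reading at 490 nm. IC50 was expressed in amine equivalents and obtained by a four-parameter variable-slope nonlinear fit.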
In general terms: Tetrazolium dyes change colour on reduction, which living cells bring about.

For series [2], the target named is T1, human liver cathepsin B (Homo sapiens, UniProt P07858). Nature of the series: Polyplex destabilization by DLS under cathepsin B treatment. It counts as in vitro ADME. As to conditions: 4 N:P, 5.33 μg/mL DNA, pH 5, 37 °C. The procedure, abridged: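 Polyplexes were formed at 4 N:P: pCMV-Luc2 plasmid (0.1 mg/mL in ddH2O) was mixed with an equal volume of polymer for 10 min at room temperature. These were added to pre-activated cathepsin B (1.28 μg/mL final, pH 5 acetate) at 5.33 μg/mL DNA final. The sample sat in a capped cuvette pre-equilibrated at 37 °C. DLS particle size was read every 15 min for 8 hrs.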

Series [3] concerns the target T1, human liver cathepsin B. Nature of the series: Cathepsin B-mediated polymer degradation. Format: in vitro ADME. As to conditions: for Degradation Type: Table 1 summary of peptidase susceptibility of copolymer; for Cathepsin B degradation of polymer (in words): 44 μg/mL polymer, 1.28 μg/mL cathepsin B, acetate pH 5, 37 °C, SEC. The procedure, abridged: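 HPMA-oligolysine copolymers were made by RAFT polymerization. Cathepsin B was pre-activated with DTT/EDTA at 37 °C for 15 min, then used in pH 5 acetate/EDTA buffer at 1.28 μg/mL final. Polymer was 44 μg/mL final, at 37 °C. Aliquots taken over time were stopped with E-64. Relative differential refractive index profiles from SEC were compared, with supporting MALDI-TOF MS.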

Series [4] deals with T1, human liver cathepsin B. It counts as in vitro ADME. Conditions: 4 N:P, 5.33 μg/mL DNA, cathepsin B pH 5, 37 °C; normalized to plasmid-only. The procedure, abridged:
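Plasmid was pre-labelled with YOYO-1 (dye:base pair 1:50, 1 hr, room temperature) and complexed with polymer at 4 N:P. Polyplexes were incubated with pre-activated cathepsin B (pH 5 acetate, 37 °C) at 5.33 μg/mL DNA final. Timed aliquots were stopped with E-64 and diluted in ddH2O. Fluorescence was read at ex 491/em 509 nm and normalized to uncomplexed plasmid signal.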

In the case of “HPMA-co-MaAhxFKFLAhx(D)K10 [pHCath(D)K10]”, the “IC50 (μg/mL), NIH/3T3” value in series [1] was 28.7 µg/mL. In addition, the “Polyplex particle size over 8 hrs cathepsin B treatment” value in series [2] (DLS every 15 min) is ~ 600 nm.
As for HPMA-co-MaAhxFKFLAhxK10 [pHCathK10], in series [1], the “IC50 (μg/mL), NIH/3T3” value was found to be 29.7 µg/mL. Also, the “Degradation Type” value in series [3] is listed as “Endo/exopeptidase”. For the same substance, the “Polyplex particle size at start of cathepsin B treatment” value in series [2] (DLS) is ~ 150 nm. For the same substance, the “Polyplex particle size after 4 hrs cathepsin B treatment (plateau)” value in series [2] (DLS every 15 min) is given as “about 500 nm”. The “YOYO-1 fluorescence relative to free plasmid by 8 hrs of cathepsin B exposure” value in series [4] was 70%.
On to “HPMA-co-MaAhx(D)FKFLAhx(D)K10 [pH(D)Cath(D)K10]”, for which the “IC50 (μg/mL), NIH/3T3” value in series [1] is 30.3 µg/mL. Also, in series [3], the “Cathepsin B degradation of polymer (in words)” value is listed as “no degradation” and the “Degradation Type” value is “None”. Moreover, the “Polyplex particle size over 8 hrs cathepsin B treatment” value in series [2] (DLS every 15 min) is ~ 150 nm.
For the substance HPMA-co-MaAhxK10 [reference compound], the “Cathepsin B degradation of polymer (in words)” value in series [3] is on record as “observed MW shift over 4hrs is comparable to 10 min with pHCathK10”.

The values are drawn from publication PMC3277802 (Journal of Controlled Release, 2011).
